Data taken from ChEMBL document CHEMBL1681705, “Optimisation of ITK inhibitors through successive iterative design cycles” (Bioorg Med Chem Lett, 2011).

Experiments:
[1] = target: Mitogen-activated protein kinase 8 (Homo sapiens) (UniProt P45983); test: Inhibition of JNK1a1 at 1 uM
Summary of the method: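 Single-point profiling in a panel of 108 kinases. Each selected inhibitor was tested at two concentrations, 0.1 and 1.0 micromolar. Values are reported as inhibition at each concentration.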

[2] = target: T1, Serine/threonine-protein kinase TBK1 (Homo sapiens) (UniProt Q9UHD2); test: Inhibition of TBK1 at 1 uM; values are per cent of control
T1 sequence (whole entry): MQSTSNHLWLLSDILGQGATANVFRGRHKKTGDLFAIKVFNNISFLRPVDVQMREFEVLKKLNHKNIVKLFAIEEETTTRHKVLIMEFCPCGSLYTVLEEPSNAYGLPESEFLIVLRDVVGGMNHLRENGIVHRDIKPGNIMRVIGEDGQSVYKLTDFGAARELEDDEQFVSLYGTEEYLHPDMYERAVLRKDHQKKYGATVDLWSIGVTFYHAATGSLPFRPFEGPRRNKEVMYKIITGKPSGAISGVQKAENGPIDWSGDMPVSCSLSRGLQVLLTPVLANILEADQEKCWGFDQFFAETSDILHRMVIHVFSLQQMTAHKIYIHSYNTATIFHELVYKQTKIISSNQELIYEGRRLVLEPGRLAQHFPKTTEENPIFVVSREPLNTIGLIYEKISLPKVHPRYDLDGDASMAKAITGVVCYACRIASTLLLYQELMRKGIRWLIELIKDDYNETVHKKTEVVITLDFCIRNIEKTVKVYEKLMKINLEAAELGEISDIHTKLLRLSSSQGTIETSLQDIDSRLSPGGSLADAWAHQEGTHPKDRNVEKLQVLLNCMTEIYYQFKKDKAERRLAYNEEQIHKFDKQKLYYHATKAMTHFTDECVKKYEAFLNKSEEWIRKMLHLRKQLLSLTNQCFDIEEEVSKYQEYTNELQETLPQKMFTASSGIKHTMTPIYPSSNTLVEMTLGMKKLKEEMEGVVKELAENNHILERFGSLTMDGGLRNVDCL

[3] = target: Tyrosine-protein kinase HCK (Homo sapiens) (UniProt P08631); test: Inhibition of Hck at 0.1 uM; values are per cent of control
[4] = target: T2, Tyrosine-protein kinase ZAP-70 (Homo sapiens) (UniProt P43403); test: Inhibition of ZAP70 at 1 uM; values are per cent of control
T2 sequence (whole entry): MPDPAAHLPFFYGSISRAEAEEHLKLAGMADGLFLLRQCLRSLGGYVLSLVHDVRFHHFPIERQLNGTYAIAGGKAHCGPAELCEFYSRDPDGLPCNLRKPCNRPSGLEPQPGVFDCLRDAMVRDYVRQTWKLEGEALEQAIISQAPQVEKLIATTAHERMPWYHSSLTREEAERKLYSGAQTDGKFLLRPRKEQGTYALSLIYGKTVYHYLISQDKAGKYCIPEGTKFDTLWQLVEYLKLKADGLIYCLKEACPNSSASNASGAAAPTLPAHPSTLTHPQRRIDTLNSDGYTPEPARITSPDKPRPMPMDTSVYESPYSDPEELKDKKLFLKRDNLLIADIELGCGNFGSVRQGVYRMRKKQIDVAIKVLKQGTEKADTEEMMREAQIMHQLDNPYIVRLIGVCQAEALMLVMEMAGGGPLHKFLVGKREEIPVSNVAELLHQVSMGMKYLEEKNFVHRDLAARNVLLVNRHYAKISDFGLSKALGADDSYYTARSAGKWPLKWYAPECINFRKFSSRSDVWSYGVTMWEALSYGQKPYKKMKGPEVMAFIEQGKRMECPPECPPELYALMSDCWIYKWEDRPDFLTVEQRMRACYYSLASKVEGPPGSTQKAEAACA

[5] = target: T3, Protein kinase C epsilon type (Homo sapiens) (UniProt Q02156); test: Inhibition of PKCepsilon at 1 uM; values are per cent of control
T3 sequence (whole entry): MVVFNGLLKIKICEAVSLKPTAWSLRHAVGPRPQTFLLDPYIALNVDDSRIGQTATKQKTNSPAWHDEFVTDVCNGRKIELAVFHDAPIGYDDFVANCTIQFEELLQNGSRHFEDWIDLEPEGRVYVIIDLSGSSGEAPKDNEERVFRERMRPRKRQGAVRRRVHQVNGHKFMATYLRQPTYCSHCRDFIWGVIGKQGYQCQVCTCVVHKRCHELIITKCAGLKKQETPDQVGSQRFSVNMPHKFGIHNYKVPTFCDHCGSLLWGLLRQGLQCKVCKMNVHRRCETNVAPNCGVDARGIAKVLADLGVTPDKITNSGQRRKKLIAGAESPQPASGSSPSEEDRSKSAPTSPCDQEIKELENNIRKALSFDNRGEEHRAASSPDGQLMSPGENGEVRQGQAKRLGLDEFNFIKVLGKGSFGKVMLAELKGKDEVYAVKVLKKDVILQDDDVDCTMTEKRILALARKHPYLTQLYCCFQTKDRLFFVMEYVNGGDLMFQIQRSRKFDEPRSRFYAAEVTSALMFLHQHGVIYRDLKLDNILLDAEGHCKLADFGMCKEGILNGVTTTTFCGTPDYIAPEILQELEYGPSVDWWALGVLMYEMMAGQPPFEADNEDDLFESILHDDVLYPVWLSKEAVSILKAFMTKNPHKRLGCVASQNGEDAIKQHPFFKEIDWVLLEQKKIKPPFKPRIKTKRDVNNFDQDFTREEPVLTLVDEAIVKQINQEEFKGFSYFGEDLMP

Mitogen-activated protein kinase 8 (Homo sapiens), sequence (P45983 whole entry): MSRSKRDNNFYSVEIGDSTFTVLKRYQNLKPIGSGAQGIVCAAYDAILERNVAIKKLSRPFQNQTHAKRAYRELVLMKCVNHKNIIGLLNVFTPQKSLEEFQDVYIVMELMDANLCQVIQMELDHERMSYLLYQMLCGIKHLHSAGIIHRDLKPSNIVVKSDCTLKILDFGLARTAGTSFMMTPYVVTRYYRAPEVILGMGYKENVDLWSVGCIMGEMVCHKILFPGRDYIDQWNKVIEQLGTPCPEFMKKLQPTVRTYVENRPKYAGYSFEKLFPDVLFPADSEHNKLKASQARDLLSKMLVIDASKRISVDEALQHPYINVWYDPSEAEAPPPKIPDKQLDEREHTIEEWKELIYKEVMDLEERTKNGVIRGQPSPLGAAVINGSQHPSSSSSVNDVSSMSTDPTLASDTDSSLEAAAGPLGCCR
Tyrosine-protein kinase HCK (Homo sapiens), sequence (P08631 2-526 limits assumed): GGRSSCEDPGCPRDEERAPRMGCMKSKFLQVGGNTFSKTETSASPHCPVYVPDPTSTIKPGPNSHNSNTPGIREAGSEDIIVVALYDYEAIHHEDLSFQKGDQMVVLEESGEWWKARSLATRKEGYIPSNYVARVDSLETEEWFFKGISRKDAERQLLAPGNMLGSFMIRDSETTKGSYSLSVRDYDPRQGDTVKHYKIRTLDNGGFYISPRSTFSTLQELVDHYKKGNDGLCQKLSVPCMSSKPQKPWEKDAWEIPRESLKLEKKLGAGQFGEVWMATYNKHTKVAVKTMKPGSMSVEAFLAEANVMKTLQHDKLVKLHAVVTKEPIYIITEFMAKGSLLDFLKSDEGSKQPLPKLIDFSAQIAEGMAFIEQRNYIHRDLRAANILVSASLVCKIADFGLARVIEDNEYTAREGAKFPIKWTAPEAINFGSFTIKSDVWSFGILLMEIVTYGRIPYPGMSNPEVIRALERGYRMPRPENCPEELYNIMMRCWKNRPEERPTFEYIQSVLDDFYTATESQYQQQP

inhibition [1] [%] | residual activity [2] [%] | residual activity [3] [%] | residual activity [4] [%] | residual activity [5] [%] | SMILES
73 | 2 | 15 | 35 | 21 | Cc1ccc2cc(-c3n[nH]c4ccc(NC5CCNC5)cc34)[nH]c2c1 (stereo not given)
76 | 9 | 61 | 75 | 67 | Cc1ccc2cc(-c3n[nH]c4ccc(NC5CCN(Cc6ccccc6)CC5)cc34)[nH]c2c1
